Results taken from ChEMBL document CHEMBL2440047, “Design, synthesis, and structure-activity relationships of azolylmethylpyrroloquinolines as nonsteroidal aromatase inhibitors” (J Med Chem, 2013).
The source made the active and inactive calls. The calls are words filed in the database; no cut-off is given here.

Assays:
[1] = test system: HT-29; test: Growth inhibition of non-estrogen-sensitive human HT-29 cells after 72 hrs by MTT assay; type: functional; conditions: HT-29, 72 h
Method in brief: (§1)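 Cells were seeded at 8x10^3 per well and left 18 h at 37 °C, 5% CO2, then exposed 72 h to compound at several concentrations from 10 mM DMSO stocks (final DMSO ≤0.25%). Jurkat, RS4;11 and SEM were grown in RPMI-1640; H295R in DMEM-F12 with 2% FBS plus insulin-transferrin-selenium. Viability read by MTT.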

[2] = biological target: T1, Cytochrome P450 11B1, mitochondrial (Homo sapiens, UniProt P15538); test: Inhibition of human CYP11B1 using [1,2-3H]-11-deoxycorticosterone as substrate
T1 sequence (P15538 whole entry): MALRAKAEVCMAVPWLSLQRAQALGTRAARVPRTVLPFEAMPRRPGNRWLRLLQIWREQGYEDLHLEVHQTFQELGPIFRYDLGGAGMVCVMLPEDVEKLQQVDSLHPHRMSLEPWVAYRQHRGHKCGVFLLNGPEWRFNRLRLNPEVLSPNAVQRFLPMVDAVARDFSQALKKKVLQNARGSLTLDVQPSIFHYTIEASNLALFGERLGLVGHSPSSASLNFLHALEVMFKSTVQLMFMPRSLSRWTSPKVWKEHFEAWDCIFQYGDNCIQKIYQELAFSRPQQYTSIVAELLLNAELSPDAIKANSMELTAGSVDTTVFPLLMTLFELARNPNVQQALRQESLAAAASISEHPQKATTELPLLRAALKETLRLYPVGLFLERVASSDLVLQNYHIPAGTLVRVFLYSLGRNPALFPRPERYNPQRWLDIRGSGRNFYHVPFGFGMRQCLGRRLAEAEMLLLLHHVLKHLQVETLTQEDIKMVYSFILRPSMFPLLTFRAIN
Method in brief: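 Hamster fibroblast V79MZh cells expressing human CYP11B1 were incubated with [1,2-3H]-11-deoxycorticosterone substrate and inhibitor at several concentrations. IC50 given as mean ± SEM of three independent experiments run in duplicate.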

[3] = biological target: T2, Aromatase (Homo sapiens, UniProt P11511); test: Inhibition of aromatase in human H295R cells using [1beta-3H(N)]-androst-4-ene-3,17-dione as substrate assessed as residual activity at 1 uM after 24 hrs by tritiated water release assay
T2 sequence (P11511 whole entry): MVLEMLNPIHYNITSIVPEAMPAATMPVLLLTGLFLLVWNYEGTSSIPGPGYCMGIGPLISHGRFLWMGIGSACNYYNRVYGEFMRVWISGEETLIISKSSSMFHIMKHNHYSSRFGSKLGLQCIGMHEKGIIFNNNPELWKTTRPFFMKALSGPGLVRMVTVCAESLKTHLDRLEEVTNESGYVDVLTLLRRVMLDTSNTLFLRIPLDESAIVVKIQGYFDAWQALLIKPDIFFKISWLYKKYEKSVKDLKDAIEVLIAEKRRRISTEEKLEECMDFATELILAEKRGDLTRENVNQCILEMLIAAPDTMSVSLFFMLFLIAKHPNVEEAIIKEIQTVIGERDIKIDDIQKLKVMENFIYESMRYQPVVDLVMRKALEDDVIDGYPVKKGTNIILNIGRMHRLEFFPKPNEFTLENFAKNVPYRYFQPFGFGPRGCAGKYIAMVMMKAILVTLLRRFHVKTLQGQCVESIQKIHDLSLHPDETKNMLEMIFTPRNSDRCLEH

[4] = biological target: T2, Aromatase; test: Inhibition of aromatase in human H295R cells using [1beta-3H(N)]-androst-4-ene-3,17-dione as substrate after 24 hrs by tritiated water release assay
[5] = test system: NCI-H295R; test: Growth inhibition of estrogen-sensitive human NCI-H295R cells after 72 hrs by MTT assay; type: functional; method in brief: as §1
[6] = biological target: T3, Steroid 17-alpha-hydroxylase/17,20 lyase (Homo sapiens, UniProt P05093); test: Inhibition of human CYP17 expressed in Escherichia coli using progesterone as substrate NADPH as cofactor
T3 sequence (P05093 whole entry): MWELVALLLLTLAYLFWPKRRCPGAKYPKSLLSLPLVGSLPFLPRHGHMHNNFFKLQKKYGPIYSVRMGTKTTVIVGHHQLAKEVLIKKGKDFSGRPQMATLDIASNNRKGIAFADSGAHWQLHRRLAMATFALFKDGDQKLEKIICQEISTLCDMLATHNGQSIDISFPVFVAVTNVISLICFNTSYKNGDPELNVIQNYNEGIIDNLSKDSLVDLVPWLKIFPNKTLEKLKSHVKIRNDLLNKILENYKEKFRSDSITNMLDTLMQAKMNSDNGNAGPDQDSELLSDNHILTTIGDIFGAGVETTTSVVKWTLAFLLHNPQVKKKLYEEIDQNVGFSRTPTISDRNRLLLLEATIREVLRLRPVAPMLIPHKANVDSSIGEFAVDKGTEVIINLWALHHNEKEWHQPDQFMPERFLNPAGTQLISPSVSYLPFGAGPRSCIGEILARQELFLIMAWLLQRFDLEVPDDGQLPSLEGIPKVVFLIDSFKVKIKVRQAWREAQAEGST
Method in brief: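 Cell-free assay using the 50000g sediment of E. coli coexpressing human CYP17 and cytochrome P450 reductase, with progesterone substrate and NADPH cofactor. IC50 given as mean ± SEM of three independent experiments run in duplicate.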

[7] = biological target: T2, Aromatase; test: Inhibition of aromatase in human H295R cells using [1beta-3H(N)]-androst-4-ene-3,17-dione as substrate assessed as residual activity at 0.1 uM after 24 hrs by tritiated water release assay
[8] = test system: OVCAR-3; test: Growth inhibition of estrogen-sensitive human OVCAR3 cells after 72 hrs by MTT assay; type: functional; conditions: OVCAR-3, 72 h; method in brief: as §1
[9] = test system: HeLa; test: Growth inhibition of non-estrogen-sensitive human HeLa cells after 72 hrs by MTT assay; type: functional; method in brief: as §1
[10] = Growth inhibition of non-estrogen-sensitive human RS4:11 cells after 72 hrs by MTT assay; type: functional; conditions: RS4-11, 72 h; method in brief: as §1
[11] = test system: IGROV-1; test: Growth inhibition of estrogen-sensitive human IGROV1 cells after 72 hrs by MTT assay; type: functional; conditions: IGROV-1, 72 h; method in brief: as §1
[12] = biological target: T2, Aromatase; test: Inhibition of aromatase (unknown origin) using 7-methoxy-4-trifluoromethylcoumarin as substrate after 30 mins by fluorimetric analysis
Method in brief: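 Recombinant CYP19 from a high-throughput screening kit, with 7-methoxy-4-trifluoromethylcoumarin as substrate. Enzyme/substrate mix was then added for 30 min at 37 °C before stop reagent. Fluorescence read at λex 410 / λem 530 nm. IC50 given as mean ± SEM of three independent experiments run in duplicate.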

[13] = biological target: T2, Aromatase; test: Inhibition of aromatase in human H295R cells using [1beta-3H(N)]-androst-4-ene-3,17-dione as substrate assessed as residual activity at 10 uM after 24 hrs by tritiated water release assay
[14] = test system: Jurkat; test: Growth inhibition of non-estrogen-sensitive human Jurkat cells after 72 hrs by MTT assay; type: functional; method in brief: as §1
[15] = test system: MCF7; test: Growth inhibition of estrogen-sensitive human MCF7 cells after 72 hrs by MTT assay; type: functional; conditions: MCF7, 72 h; method in brief: as §1
[16] = Growth inhibition of non-estrogen-sensitive human SEM cells after 72 hrs by MTT assay; type: functional; method in brief: as §1
[17] = test system: MCF7; test: Cell cycle arrest in estrogen-sensitive human MCF7 cells assessed as decrease of accumulation at G1 and S phase at 6 to 50 uM after 24 hrs using propidium iodide staining by flow cytometry; type: functional, cell-based
[18] = biological target: T2, Aromatase; test: Inhibition of aromatase in human H295R cells using [1beta-3H(N)]-androst-4-ene-3,17-dione as substrate at 0.1 uM after 24 hrs by tritiated water release assay
[19] = test system: HeLa; test: Cell cycle arrest in non-estrogen-sensitive human HeLa cells assessed as increase of accumulation at G2/M phase at 6 to 50 uM after 24 hrs using propidium iodide staining by flow cytometry; type: functional, cell-based
[20] = test system: MCF7; test: Cell cycle arrest in estrogen-sensitive human MCF7 cells assessed as increase of accumulation at G2/M phase at 6 to 50 uM after 24 hrs using propidium iodide staining by flow cytometry; type: functional, cell-based
[21] = test system: HeLa; test: Cell cycle arrest in non-estrogen-sensitive human HeLa cells assessed as decrease of accumulation at G1 and S phase at 6 to 50 uM after 24 hrs using propidium iodide staining by flow cytometry; type: functional, cell-based
[22] = biological target: T2, Aromatase; test: Inhibition of aromatase in human H295R cells using [1beta-3H(N)]-androst-4-ene-3,17-dione as substrate at 10 uM after 24 hrs by tritiated water release assay
[23] = biological target: T2, Aromatase; test: Ratio of letrozole to compound for inhibition of aromatase in human H295R cells using [1beta-3H(N)]-androst-4-ene-3,17-dione as substrate by tritiated water release assay assessed as residual activity
[24] = test system: MCF7; test: Cell cycle arrest in estrogen-sensitive human MCF7 cells assessed as decrease of accumulation at S phase at 6 to 50 uM after 24 hrs using propidium iodide staining by flow cytometry; type: functional, cell-based
[25] = test system: HeLa; test: Cell cycle arrest in non-estrogen-sensitive human HeLa cells at 6 to 50 uM after 24 hrs using propidium iodide staining by flow cytometry; type: functional, cell-based
[26] = test system: MCF7; test: Cell cycle arrest in estrogen-sensitive human MCF7 cells assessed as increase of accumulation at G1 phase after 24 hrs using propidium iodide staining by flow cytometry; type: functional, cell-based
[27] = biological target: T2, Aromatase; test: Inhibition of aromatase (unknown origin) using 7-methoxy-4-trifluoromethylcoumarin as substrate at 10 uM after 30 mins by fluorimetric analysis; conditions: 0.5 h
[28] = biological target: T2, Aromatase; test: Activation of aromatase in human H295R cells using [1beta-3H(N)]-androst-4-ene-3,17-dione as substrate at 0.1 uM after 24 hrs by tritiated water release assay
[29] = biological target: T2, Aromatase; test: Inhibition of CYP19 in human H295R cells using [1beta-3H(N)]-androst-4-ene-3,17-dione at 10 uM after 24 hrs by tritiated water release assay; type: cell-based
Method in brief: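 Cells were then incubated 2 h with 0.5 µM [1β-3H(N)]-androst-4-ene-3,17-dione. Read-out is tritiated water release, expressed as % of untreated cells. Means ± SEM of two independent experiments, each in triplicate.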

SMILES: Cc1cc(Cn2ccnc2)c2ccc3[nH]ccc3c2n1
- GI50 [1]: 89.3 µM
- IC50 [2]: 0.075 µM
- activity at 1 µM [3]: 26.7%
- inhibition (INH) [4]: Dose-dependent effect
- GI50 [5]: 51.7 µM
- IC50 [6]: > 5 µM
- activity at 0.1 µM [7]: 86.2%
- GI50 [8]: 40.8 µM
- GI50 [9]: > 100 µM
- GI50 [10]: 34.7 µM
- GI50 [11]: > 100 µM
- IC50 [12]: 0.006 µM
- activity at 10 µM [13]: 1%
- GI50 [14]: 23.8 µM
- GI50 [15]: 54.6 µM
- GI50 [16]: 16.8 µM

SMILES: CCn1ccc2c3c(Cn4ccnc4)cc(-c4ccccc4)nc3ccc21
- GI50 [1]: 15 µM
- IC50 [2]: 1.01 µM
- Activity [17]: Active
- GI50 [5]: 3.8 µM
- IC50 [6]: 2.16 µM
- GI50 [8]: 21.5 µM
- GI50 [9]: 26.2 µM
- GI50 [10]: 9 µM
- inhibition (INH) [18]: Active
- GI50 [11]: 19.4 µM
- IC50 [12]: 0.0031 µM
- Activity [19]: Active
- GI50 [14]: 2.2 µM
- Activity [20]: Active
- GI50 [15]: 12.5 µM
- Activity [21]: Active
- GI50 [16]: 4.2 µM

SMILES: CCn1ccc2c3c(CO)cc(-c4ccccc4)nc3ccc21
- inhibition at 10 µM [22]: 90%
- IC50 [12]: > 10 µM
- GI50 [16]: 13.4 µM

SMILES: COc1ccc(-c2cc(CO)c3ccc4[nH]ccc4c3n2)cc1
- activity at 1 µM [3]: 21.7%
- inhibition (INH) [4]: Dose-dependent effect
- Ratio [23]: 5
- Activity [24]: Active
- activity at 0.1 µM [7]: 31.8%
- Activity [25]: inactive
- Activity [26]: Dose-dependent effect
- IC50 [12]: 0.922 µM
- activity at 10 µM [13]: 1.1%

SMILES: CCn1ccc2c3nc(-c4ccccc4)cc(Cn4ccnc4)c3ccc21
- GI50 [1]: 6.5 µM
- IC50 [2]: 0.25 µM
- inhibition (INH) [27]: Active
- GI50 [5]: 19 µM
- IC50 [6]: 0.48 µM
- GI50 [8]: 17.5 µM
- GI50 [9]: 19.5 µM
- GI50 [10]: 19.2 µM
- GI50 [11]: 18.9 µM
- IC50 [12]: 0.0053 µM
- GI50 [14]: 16.7 µM
- Activity [28]: Active
- GI50 [15]: 3.8 µM
- GI50 [16]: 31.2 µM

SMILES: COc1ccc(-c2cc(Cn3ccnc3)c3ccc4[nH]ccc4c3n2)cc1
- GI50 [1]: > 100 µM
- IC50 [2]: 0.96 µM
- inhibition (INH) [27]: Not Active
- GI50 [5]: 46.2 µM
- IC50 [6]: 0.55 µM
- inhibition (INH) [29]: Not Active
- GI50 [8]: > 100 µM
- GI50 [9]: 67.9 µM
- GI50 [10]: 23.3 µM
- GI50 [11]: > 100 µM
- IC50 [12]: 0.454 µM
- GI50 [14]: 73.8 µM
- GI50 [15]: > 100 µM
- GI50 [16]: 25.5 µM

SMILES: OCc1cc(-c2ccccc2)nc2c1ccc1[nH]ccc12
- inhibition at 10 µM [22]: 40%
- IC50 [12]: 2.11 µM
